Data set [1] deals with Ramos. Put plainly: Induction of apoptosis in human Ramos cells assessed as total apoptosis rate at 10 uM after 72 hrs by Annexin V-FITC/propidium iodide staining based flow cytometry relative to control. (A flow cytometer gives signals particle by particle.)
In data set [2] the test system is Ramos. Put plainly: Antitumor activity against human Ramos cells xenografted in po dosed CB17/SCID mouse assessed as reduction in tumor growth administered as qd for 14 days. In kind it is functional, organism-based. A digest of the protocol:
(§1)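 Female CB17/SCID mice, 5–6 weeks old and 20–25 g, received 3×10⁶ Ramos cells in 0.1 mL PBS subcutaneously in the right axilla. From day 3 after implantation, dosing was oral at 30 or 60 mg/kg for 14 days; vehicle controls got oral 25% PEG-400. Tumor volume was A×B²/2 from caliper diameters. Tumor weight was taken at sacrifice, and body weight was tracked. n = 5.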
A general note: A xenograft is tissue or cells of one species grown in another, often human tumour cells in immunodeficient mice.

In data set [3] the test system is Ramos. Nature of the data set: Induction of apoptosis in human Ramos cells assessed as late apoptotic cells at 20 uM after 72 hrs by Annexin V-FITC/propidium iodide staining based flow cytometry (reference value: 0.5%). In kind it is functional.
Data set [4] deals with Tyrosine-protein kinase BTK (Homo sapiens, UniProt Q06187). Nature of the data set: Inhibition of recombinant full-length N-terminal His-tagged human BTK expressed in baculovirus infected Sf9 insect cells using Poly(4:1 Glu,Tyr) peptide substrate incubated for 60 mins by ADP-Glo luminescence assay.
Chain of Tyrosine-protein kinase BTK (Q06187 whole entry): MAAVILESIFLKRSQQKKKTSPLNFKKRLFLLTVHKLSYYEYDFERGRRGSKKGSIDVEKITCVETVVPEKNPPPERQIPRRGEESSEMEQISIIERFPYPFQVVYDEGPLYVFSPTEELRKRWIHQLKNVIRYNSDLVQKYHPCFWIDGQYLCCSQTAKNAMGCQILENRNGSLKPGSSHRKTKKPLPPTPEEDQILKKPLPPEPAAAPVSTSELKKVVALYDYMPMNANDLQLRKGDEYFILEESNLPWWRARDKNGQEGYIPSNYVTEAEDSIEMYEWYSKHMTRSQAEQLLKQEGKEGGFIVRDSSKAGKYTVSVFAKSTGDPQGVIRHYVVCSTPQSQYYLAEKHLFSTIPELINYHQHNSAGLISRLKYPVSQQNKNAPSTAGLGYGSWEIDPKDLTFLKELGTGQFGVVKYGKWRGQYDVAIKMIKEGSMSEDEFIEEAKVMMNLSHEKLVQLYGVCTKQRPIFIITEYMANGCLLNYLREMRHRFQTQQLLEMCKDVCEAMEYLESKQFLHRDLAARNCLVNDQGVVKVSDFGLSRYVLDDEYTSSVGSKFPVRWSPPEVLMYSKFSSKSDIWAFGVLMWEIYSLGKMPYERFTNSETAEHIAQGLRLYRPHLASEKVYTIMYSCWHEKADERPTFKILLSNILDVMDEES
In data set [5] the test system is Ramos. Put plainly: Induction of apoptosis in human Ramos cells assessed as viable cells at 5 uM after 72 hrs by Annexin V-FITC/propidium iodide staining based flow cytometry (reference value: 98.7%). The data set is classed as functional. The following applies: read-out: Activity.
In another data set the test system is PBMC. Nature of the data set: Cytotoxicity against human PBMCs assessed as induction of morphological changes at <10 uM after 24 hrs by AO/PI staining-based phase contrast microscopy. In kind it is cell-based.
Data set [6] concerns Ramos. Put plainly: Antiproliferative activity against human Ramos cells at 1.25 to 40 uM by CCK-8 assay. The following applies: TDE = time-dependent effect. In kind it is functional, cell-based. Put shortly:
(§2)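 CCK-8 viability assay. Cells were seeded at 3000/well in RPMI-1640 with 10% FBS at 37 °C, 5% CO2, for 4 h before treatment. Exposure was 72 h at five concentrations (1.25, 5, 10, 20, 40 µM), each in five replicates. Absorbance was read at 450 nm. IC50 came from dose-response curves, as the mean of at least three separate experiments.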
On the technique in general: Formazan colour is commonly taken as a measure of viable cells.

The test system of data set [7] is Ramos. Nature of the data set: Antiproliferative activity against human Ramos cells after 72 hrs by CCK-8 assay.
The subject of data set [8] is Ramos. Put plainly: Antiproliferative activity against human Ramos cells assessed as inhibition of cell viability at 20 uM after 72 hrs by CCK-8 assay. In kind it is functional. A digest of the protocol:
as §2

The test system of data set [9] is Ramos. Nature of the data set: Antitumor activity against human Ramos cells xenografted in CB17/SCID mouse assessed as tumor growth inhibition at 60 mg/kg, po qd for 14 days. In kind it is functional. The following applies: 336 h, read-out: TGI. Put shortly:
as §1

Data set [10] has as its system Ramos. Nature of the data set: Induction of apoptosis in human Ramos cells assessed as viable cells at 10 uM after 72 hrs by Annexin V-FITC/propidium iodide staining based flow cytometry (reference value: 98.7%). The data set is classed as functional. The following applies: read-out: Activity.
Data set [11] has as its target T1, Tyrosine-protein kinase JAK3 (Homo sapiens) (UniProt P52333).
T1 sequence (whole entry): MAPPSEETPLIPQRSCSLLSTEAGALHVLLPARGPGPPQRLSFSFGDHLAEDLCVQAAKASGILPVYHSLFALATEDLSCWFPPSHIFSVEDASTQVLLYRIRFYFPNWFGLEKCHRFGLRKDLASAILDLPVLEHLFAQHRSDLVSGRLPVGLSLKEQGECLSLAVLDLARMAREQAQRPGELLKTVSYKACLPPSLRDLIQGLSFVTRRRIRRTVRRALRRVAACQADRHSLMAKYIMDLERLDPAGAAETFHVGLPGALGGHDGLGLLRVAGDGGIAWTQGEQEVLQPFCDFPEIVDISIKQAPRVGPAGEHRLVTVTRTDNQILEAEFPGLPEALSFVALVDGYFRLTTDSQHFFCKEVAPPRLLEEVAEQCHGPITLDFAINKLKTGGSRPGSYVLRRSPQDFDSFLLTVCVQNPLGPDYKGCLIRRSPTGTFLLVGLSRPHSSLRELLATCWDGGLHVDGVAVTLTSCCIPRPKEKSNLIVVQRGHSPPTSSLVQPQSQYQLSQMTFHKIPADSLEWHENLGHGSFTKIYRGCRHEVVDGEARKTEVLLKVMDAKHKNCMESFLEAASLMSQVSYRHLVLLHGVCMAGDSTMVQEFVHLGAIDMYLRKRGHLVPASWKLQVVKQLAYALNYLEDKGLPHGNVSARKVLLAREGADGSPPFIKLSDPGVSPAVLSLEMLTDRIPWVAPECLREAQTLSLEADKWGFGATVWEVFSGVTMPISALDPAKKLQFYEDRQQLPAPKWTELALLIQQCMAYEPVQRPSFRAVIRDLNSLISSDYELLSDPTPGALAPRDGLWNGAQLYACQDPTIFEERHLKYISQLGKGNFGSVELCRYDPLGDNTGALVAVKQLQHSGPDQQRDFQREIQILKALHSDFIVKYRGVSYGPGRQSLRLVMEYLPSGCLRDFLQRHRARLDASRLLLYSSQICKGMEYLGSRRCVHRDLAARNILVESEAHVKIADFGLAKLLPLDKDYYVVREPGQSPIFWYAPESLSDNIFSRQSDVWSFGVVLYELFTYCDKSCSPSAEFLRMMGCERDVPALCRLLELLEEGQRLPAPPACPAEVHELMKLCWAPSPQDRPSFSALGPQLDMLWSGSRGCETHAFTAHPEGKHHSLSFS
Put plainly: Inhibition of JAK3 in human NAMALWA cells assessed as reduction in STAT3 phosphorylation after 48 hrs by immunoblot analysis. The data set is classed as cell-based. Put shortly:
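Namalwa cells were treated with 1, 5 or 10 µM for 48 h. Lysates were cleared at 14,000 g for 15 min at 4 °C, and 50 µg of protein was run on 8–12% SDS-PAGE and transferred to PVDF. Membranes were blocked in 5% milk for 2 h and incubated with primary antibody overnight at 4 °C. Detection was by ECL, with band IOD normalized to β-actin.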

Data set [12] relates to Ramos. Put plainly: Induction of apoptosis in human Ramos cells assessed as late apoptotic cells at 10 uM after 72 hrs by Annexin V-FITC/propidium iodide staining based flow cytometry (reference value: 0.5%). In kind it is functional.

From ChEMBL document CHEMBL4251566 (Eur J Med Chem, 2018) come the findings set out here.

For orientation: IC50 means the concentration needed to halve the response being measured. What is called inhibition is the relative decrease from the control value, in per cent. Consider `C=CC(=O)Nc1cccc(Nc2nc(Nc3ccc(OCCCN4CCOCC4)cc3)ncc2Cl)c1`, for which the Activity in the data set with Ramos [1] is 77.2%; with Ramos [3], 18.6%; with PBMC, “Non-Toxic”; in the data set on Ramos [6] it was “Tde”; in the data set on Ramos [12], 9.6%. Also, in the data set on Ramos [2], the TGI entry is “Dose-dependent effect”. Further, the concentration for half-maximal inhibition (IC50) in [4] amounted to 0.0006 µM; in the data set on Ramos [7], 4.85 µM. Further, in the data set with Ramos [5], the viability at 5 µM amounted to 34.4%. Besides, in the data set on Ramos [8], the inhibition at 20 µM worked out at 91%. Moreover, the inhibition in vivo at 60 mg/kg in the data set on Ramos [9] worked out at 47.5%. In the data set on Ramos [10], the viability at 10 µM is 20.1%. Besides, in [11], the inhibition entry was “Dose-dependent effect”.
With `C=CC(=O)Nc1cccc(Nc2nc(Nc3ccc(OCC(=O)N4CCOCC4)c(Cl)c3)ncc2Cl)c1`, the Activity with Ramos [1] was 69.9%; with Ramos [3] it was 14.4%; in the data set on PBMC, “Non-Toxic”; with Ramos [6], “Tde”; with Ramos [12], 10.9%. The TGI result with Ramos [2] is “Dose-dependent effect”. The IC50 in data set [4] was 0.0008 µM; in the data set on Ramos [7], 2.46 µM. The viability at 5 µM in the data set with Ramos [5] came out at 37.2%. Besides, in the data set with Ramos [8], the inhibition at 20 µM came out at 91%. For the same molecule, the inhibition in vivo at 60 mg/kg in the data set with Ramos [9] worked out at 36.6%. Further, in the data set on Ramos [10], the viability at 10 µM amounted to 29%. The inhibition entry in data set [11] is “Dose-dependent effect”.
